Experimental data published in ChEMBL document CHEMBL4196201, “Discovery of N-(4-{[5-Fluoro-7-(2-methoxyethoxy)quinazolin-4-yl]amino}phenyl)-2-[4-(propan-2-yl)-1 H-1,2,3-triazol-1-yl]acetamide (AZD3229), a Potent Pan-KIT Mutant Inhibitor for the Treatment of Gastrointestinal Stromal Tumors” (J Med Chem, 2018).

Columns and labels:
[1] = Cytotoxicity in mouse parental BA/F3 cells incubated for 72 hrs by MTS assay; assay type: cell-based, BaF3
[2] = biological target: Platelet-derived growth factor receptor beta (Homo sapiens) (UniProt P09619); assay: Inhibition of TEL-fused PDGFRbeta (unknown origin) transfected in mouse BA/F3 cells assessed as inhibition of cell growth incubated for 72 hrs by MTS assay; assay type: cell-based
BaF3 [3] = assay: Antitumor activity against mouse BA/F3 cells expressing Kit exon 11 deletion (557 to 558 residues) and V654 mutant (unknown origin) allografted in CB17 SCID mouse assessed as inhibition of tumor growth at 80 mg/kg, po qd measured on last day of dosing; assay type: functional; settings: read-out: TGI
Outline: (§1)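 Ba/F3 cells bearing the KIT exon 11 del/D816H or exon 11 del/V654A mutation were grown as allografts in mice. Compounds were given p.o. once (QD) or twice daily (BD), and vehicle was given BD p.o. Tumor growth inhibition and regression (%) were taken on the last day of dosing. p-values were calculated relative to vehicle.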

BaF3 [4] = assay: Antitumor activity against mouse BA/F3 cells expressing Kit exon 11 deletion (557 to 558 residues) and V654 mutant (unknown origin) allografted in CB17 SCID mouse assessed as tumor regression at 80 mg/kg, po qd measured on last day of dosing; assay type: functional; outline: as §1
[5] = tested on: Mast/stem cell growth factor receptor Kit (Homo sapiens), P10721 [UNDEFINED MUTATION]
[6] = biological target: Mast/stem cell growth factor receptor Kit (Homo sapiens) (UniProt P10721)
[7] = biological target: Mast/stem cell growth factor receptor Kit (Homo sapiens) (UniProt P10721); remark: listed apart in the source
[8] = tested on: Mast/stem cell growth factor receptor Kit (Homo sapiens), P10721 [UNDEFINED MUTATION]; remark: listed apart in the source
[9] = tested on: Mast/stem cell growth factor receptor Kit (Homo sapiens), P10721 [UNDEFINED MUTATION]; remark: listed apart in the source
[10] = tested on: Mast/stem cell growth factor receptor Kit (Homo sapiens), P10721 [UNDEFINED MUTATION]; remark: listed apart in the source
[11] = tested on: Mast/stem cell growth factor receptor Kit (Homo sapiens), P10721 [V560D,D816H]
[12] = biological target: Platelet-derived growth factor receptor alpha (Homo sapiens) (UniProt P16234)
[13] = tested on: Platelet-derived growth factor receptor alpha (Homo sapiens), P16234 [V561D,D842V]
BaF3 [14] = assay: Antitumor activity against mouse BA/F3 cells expressing Kit exon 11 deletion (557 to 558 residues) and D816H mutant (unknown origin) allografted in CB17 SCID mouse assessed as inhibition of tumor growth at 300 mg/kg, po qd measured on last day of dosing; assay type: functional; settings: read-out: TGI; outline: as §1
BaF3 [15] = assay: Antitumor activity against mouse BA/F3 cells expressing Kit exon 11 deletion (557 to 558 residues) and V654 mutant (unknown origin) allografted in CB17 SCID mouse assessed as inhibition of tumor growth at 300 mg/kg, po qd measured on last day of dosing; assay type: functional; settings: read-out: TGI; outline: as §1
BaF3 [16] = assay: Antitumor activity against mouse BA/F3 cells expressing Kit exon 11 deletion (557 to 558 residues) and D816H mutant (unknown origin) allografted in CB17 SCID mouse assessed as tumor regression at 300 mg/kg, po qd measured on last day of dosing; assay type: functional; outline: as §1
BaF3 [17] = assay: Antitumor activity against mouse BA/F3 cells expressing Kit exon 11 deletion (557 to 558 residues) and V654 mutant (unknown origin) allografted in CB17 SCID mouse assessed as tumor regression at 300 mg/kg, po qd measured on last day of dosing; assay type: functional; outline: as §1
[18] = biological target: Mast/stem cell growth factor receptor Kit (Homo sapiens) (UniProt P10721); remark: listed apart in the source
[19] = biological target: Mast/stem cell growth factor receptor Kit (Homo sapiens) (UniProt P10721); remark: listed apart in the source
[20] = tested on: Mast/stem cell growth factor receptor Kit (Homo sapiens), P10721 [UNDEFINED MUTATION]; remark: listed apart in the source
[21] = tested on: Mast/stem cell growth factor receptor Kit (Homo sapiens), P10721 [V560D]
Sequence of Mast/stem cell growth factor receptor Kit (Homo sapiens), P10721 [V560D] (P10721 whole entry V560D): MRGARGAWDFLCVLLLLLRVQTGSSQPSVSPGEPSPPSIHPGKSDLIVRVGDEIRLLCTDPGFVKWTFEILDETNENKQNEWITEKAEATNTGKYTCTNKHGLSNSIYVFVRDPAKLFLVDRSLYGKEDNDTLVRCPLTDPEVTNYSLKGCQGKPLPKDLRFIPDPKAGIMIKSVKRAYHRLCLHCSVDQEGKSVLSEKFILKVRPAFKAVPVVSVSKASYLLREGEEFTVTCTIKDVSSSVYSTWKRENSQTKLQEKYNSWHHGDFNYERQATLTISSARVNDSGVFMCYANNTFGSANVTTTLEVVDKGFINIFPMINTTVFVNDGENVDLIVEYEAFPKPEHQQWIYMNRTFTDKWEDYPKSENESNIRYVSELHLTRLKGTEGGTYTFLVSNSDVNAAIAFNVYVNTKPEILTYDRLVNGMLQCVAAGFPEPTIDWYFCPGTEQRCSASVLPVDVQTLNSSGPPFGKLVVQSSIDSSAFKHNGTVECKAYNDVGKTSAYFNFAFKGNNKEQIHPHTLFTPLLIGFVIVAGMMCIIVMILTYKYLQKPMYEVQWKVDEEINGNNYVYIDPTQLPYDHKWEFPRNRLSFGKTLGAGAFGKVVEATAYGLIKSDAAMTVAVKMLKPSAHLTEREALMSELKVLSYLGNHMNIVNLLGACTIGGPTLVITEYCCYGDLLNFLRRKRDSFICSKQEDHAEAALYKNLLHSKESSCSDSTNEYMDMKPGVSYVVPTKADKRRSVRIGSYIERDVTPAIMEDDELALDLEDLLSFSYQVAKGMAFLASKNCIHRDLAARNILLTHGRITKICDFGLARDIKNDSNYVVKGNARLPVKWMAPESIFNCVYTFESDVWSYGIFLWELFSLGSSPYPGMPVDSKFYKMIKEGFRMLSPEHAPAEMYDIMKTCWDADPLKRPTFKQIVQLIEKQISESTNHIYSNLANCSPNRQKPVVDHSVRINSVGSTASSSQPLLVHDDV

Sequence of Mast/stem cell growth factor receptor Kit (Homo sapiens), P10721 [UNDEFINED MUTATION] (P10721 whole entry, looked up, stated change not applied): as the sequence (P10721 whole entry V560D) above, with D560V counted along it
Sequence of Mast/stem cell growth factor receptor Kit (Homo sapiens) (P10721 whole entry): as the sequence (P10721 whole entry V560D) above, with D560V counted along it
Sequence of Platelet-derived growth factor receptor beta (Homo sapiens) (P09619 whole entry, the tested form may be a part): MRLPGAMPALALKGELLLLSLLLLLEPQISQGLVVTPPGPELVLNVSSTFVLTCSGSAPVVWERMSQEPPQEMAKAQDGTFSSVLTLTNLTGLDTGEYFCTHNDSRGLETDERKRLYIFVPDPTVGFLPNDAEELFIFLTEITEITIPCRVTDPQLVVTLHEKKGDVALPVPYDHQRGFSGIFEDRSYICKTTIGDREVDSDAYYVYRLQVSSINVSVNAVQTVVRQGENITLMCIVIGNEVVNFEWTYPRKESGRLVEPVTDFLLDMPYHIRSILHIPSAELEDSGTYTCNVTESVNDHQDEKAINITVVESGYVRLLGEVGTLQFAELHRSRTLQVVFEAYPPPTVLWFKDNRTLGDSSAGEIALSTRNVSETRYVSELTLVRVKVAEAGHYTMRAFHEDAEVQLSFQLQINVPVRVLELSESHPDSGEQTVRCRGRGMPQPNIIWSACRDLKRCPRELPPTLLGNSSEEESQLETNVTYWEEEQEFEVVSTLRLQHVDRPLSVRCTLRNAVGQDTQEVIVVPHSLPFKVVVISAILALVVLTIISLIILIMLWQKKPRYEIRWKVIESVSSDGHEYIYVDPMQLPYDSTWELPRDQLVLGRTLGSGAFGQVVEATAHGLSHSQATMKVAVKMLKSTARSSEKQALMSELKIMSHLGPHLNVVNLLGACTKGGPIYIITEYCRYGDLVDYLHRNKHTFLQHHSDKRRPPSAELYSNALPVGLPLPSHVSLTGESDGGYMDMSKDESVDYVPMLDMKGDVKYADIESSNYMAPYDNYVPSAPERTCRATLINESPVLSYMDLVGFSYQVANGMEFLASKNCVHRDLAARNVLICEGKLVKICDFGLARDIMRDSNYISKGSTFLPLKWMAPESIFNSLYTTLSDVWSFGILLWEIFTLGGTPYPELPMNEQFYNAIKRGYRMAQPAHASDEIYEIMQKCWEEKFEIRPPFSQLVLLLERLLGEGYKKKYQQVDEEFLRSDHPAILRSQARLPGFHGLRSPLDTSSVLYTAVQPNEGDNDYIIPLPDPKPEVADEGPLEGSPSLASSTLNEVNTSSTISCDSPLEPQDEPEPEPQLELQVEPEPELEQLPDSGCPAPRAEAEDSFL
Sequence of Platelet-derived growth factor receptor alpha (Homo sapiens), P16234 [V561D,D842V] (P16234 whole entry V561D/D842V, the tested form may be a part): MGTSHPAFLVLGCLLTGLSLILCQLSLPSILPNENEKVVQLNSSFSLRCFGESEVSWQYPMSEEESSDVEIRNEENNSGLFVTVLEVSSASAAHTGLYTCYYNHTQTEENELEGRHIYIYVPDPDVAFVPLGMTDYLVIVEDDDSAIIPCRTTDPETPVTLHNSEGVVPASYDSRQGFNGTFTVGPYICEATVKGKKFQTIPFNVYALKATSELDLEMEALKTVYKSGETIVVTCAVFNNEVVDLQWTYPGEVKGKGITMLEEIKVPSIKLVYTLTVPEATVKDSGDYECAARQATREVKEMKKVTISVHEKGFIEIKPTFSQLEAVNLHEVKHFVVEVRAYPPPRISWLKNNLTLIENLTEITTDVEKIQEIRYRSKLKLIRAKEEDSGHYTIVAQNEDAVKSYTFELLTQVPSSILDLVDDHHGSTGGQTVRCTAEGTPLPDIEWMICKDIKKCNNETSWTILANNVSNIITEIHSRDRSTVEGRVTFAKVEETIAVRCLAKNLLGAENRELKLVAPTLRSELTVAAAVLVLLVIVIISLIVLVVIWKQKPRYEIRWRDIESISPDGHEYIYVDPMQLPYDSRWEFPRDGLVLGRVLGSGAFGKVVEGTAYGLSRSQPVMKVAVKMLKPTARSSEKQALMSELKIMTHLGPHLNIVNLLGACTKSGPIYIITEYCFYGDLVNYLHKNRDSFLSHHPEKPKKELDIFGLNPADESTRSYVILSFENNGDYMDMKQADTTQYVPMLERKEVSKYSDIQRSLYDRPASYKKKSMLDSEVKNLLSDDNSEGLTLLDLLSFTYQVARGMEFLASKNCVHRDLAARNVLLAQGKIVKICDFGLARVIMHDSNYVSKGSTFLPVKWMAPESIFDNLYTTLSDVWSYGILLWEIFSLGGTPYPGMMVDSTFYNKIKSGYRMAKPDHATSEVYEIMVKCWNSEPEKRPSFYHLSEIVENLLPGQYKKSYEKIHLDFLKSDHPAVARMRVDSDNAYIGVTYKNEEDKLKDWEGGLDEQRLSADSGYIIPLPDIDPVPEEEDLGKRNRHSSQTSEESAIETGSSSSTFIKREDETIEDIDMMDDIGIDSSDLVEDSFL
Sequence of Mast/stem cell growth factor receptor Kit (Homo sapiens), P10721 [V560D,D816H] (P10721 whole entry V560D/D816H): as the sequence (P10721 whole entry V560D) above, with D816H counted along it
Sequence of Platelet-derived growth factor receptor alpha (Homo sapiens) (P16234 whole entry): as the sequence (P16234 whole entry V561D/D842V, the tested form may be a part) above, with D561V, V842D counted along it

Row | GI50 [2] [nM] | GI50 [5] [nM] | GI50 [6] [nM] | GI50 [7] [nM] | GI50 [8] [nM] | GI50 [9] [nM] | GI50 [11] [nM] | GI50 [13] [nM] | Compound | GI50 at 72 h [1] [nM] | also measured
1 | 114 | 398 to 400 | 12 | 4 | 214 | 782 | 696 | 631 | CCN(CC)CCNC(=O)c1c(C)[nH]c(/C=C2\C(=O)Nc3ccc(F)cc32)c1C [SUNITINIB] | 4790 | inhibition in vivo at 80 mg/kg (BaF3 [3]): > 100%; Activity (BaF3 [4]): 87%; GI50 [10]: 271 nM; GI50 [12]: 30 nM
2 | 102 | 535 to 537 | 3950 | 17 | 216 | 669 | 1190 | 567 | Cc1ccc(NC(=O)c2ccc(CN3CCN(C)CC3)cc2)cc1Nc1nccc(-c2cccnc2)n1 [IMATINIB] | > 10000 | inhibition in vivo at 300 mg/kg (BaF3 [14]): 43%; inhibition in vivo at 300 mg/kg (BaF3 [15]): 34%; Activity (BaF3 [16]): 0%; Activity (BaF3 [17]): 0%; GI50 [18]: 192 nM; GI50 [19]: 2750 nM; GI50 [20]: 312 nM; GI50 [21]: 70 nM
